Measurements as given in article PMC3555362 (Angewandte Chemie (International Ed. in English), 2011).
Square brackets hold non-standard residues; d marks the D form. Peptide text beside a SMILES is read from it. pT = C[C@@H](OP(=O)(O)O)[C@H](N)C(=O)O; pS = N[C@@H](COP(=O)(O)O)C(=O)O

Assays:
[1] = test system: polo-box domain (PBD) of polo-like kinase 1 (Plk1), wild-type (His6-PBD345-603 WT); assay: fluorescence-based thermal stability; type: binding, human; settings: for Thermal shift, Δ: difference between wild-type and Y417A/Y421A thermal shifts
Outline: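 Fluorescence-based thermal stability screen of phosphorylated test peptides derived from PBIP1 and TCERG1, run in parallel on wild-type Plk1 polo-box domain and on the Y417A/Y421A double mutant. The mutant was designed to weaken binding at the hydrophobic pocket, so the wild-type-minus-mutant shift reports pocket involvement.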

[2] = molecular target: polo-box domain (PBD) of Plk1, His6-PBD345-603 (Homo sapiens, UniProt P53350); assay: isothermal titration calorimetry; type: binding
[3] = test system: PBD of human Plk1 (GPLGSPEF-PBD371-594); assay: X-ray crystal structure of peptide in complex with PBD; type: binding; settings: crystal structures 3P36 (DPPLHSpTA), 3P37 (FDPPLHSpTA), 3Q1I (FMPPPMSpSM)

Chain of polo-box domain (PBD) of Plk1, His6-PBD345-603 (P53350 345-603): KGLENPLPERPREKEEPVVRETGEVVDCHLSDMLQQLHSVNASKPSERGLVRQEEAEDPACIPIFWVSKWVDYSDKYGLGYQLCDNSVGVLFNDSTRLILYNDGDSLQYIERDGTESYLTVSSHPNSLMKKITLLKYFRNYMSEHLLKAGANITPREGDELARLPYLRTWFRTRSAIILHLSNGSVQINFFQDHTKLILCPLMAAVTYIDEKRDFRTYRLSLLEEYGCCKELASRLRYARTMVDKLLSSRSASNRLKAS

Compound: CC(=O)N[C@@H](C)C(=O)N[C@@H](CC(=O)O)C(=O)N1CCC[C@H]1C(=O)N1CCC[C@H]1C(=O)N[C@@H](CC(C)C)C(=O)N[C@@H](Cc1c[nH]cn1)C(=O)N[C@@H](CO)C(=O)N[C@H](C(=O)N[C@@H](C)C(N)=O)[C@@H](C)OP(=O)(O)O [ADPPLHSpTA] (Ac-ADPPLHS[pT]A-NH2)
- Thermal shift, Δ [1]: −0.2 °C
- Kd [2]: 1.32 µM

Compound: CC(=O)N[C@@H](CC(=O)O)C(=O)N1CCC[C@H]1C(=O)N1CCC[C@H]1C(=O)N[C@@H](CC(C)C)C(=O)N[C@@H](Cc1c[nH]cn1)C(=O)N[C@@H](CO)C(=O)N[C@H](C(=O)N[C@@H](C)C(N)=O)[C@@H](C)OP(=O)(O)O [DPPLHSpTA] (Ac-DPPLHS[pT]A-NH2)
- Thermal shift, Δ [1]: −0.4 °C
- Kd [2]: 2.14 µM

Compound: CC(=O)N[C@@H](Cc1ccccc1)C(=O)N[C@@H](CC(=O)O)C(=O)N1CCC[C@H]1C(=O)N1CCC[C@H]1C(=O)N[C@@H](CC(C)C)C(=O)N[C@@H](Cc1c[nH]cn1)C(=O)N[C@@H](CO)C(=O)N[C@H](C(=O)N[C@@H](C)C(N)=O)[C@@H](C)OP(=O)(O)O [FDPPLHSpTA] (Ac-FDPPLHS[pT]A-NH2)
- Thermal shift, Δ [1]: 4.3 °C
- difference in thermal shifts between wild-type and mutant protein (in words) ([1]; wild-type PBD versus Y417A/Y421A mutant): significant difference in thermal shifts
- Kd [2]: 0.25 µM
- affinity by ITC (in words) ([2]; ITC, 25 °C, compared with peptides without Phe71): increased affinity

Compound: CSCC[C@H](NC(=O)[C@H](COP(=O)(O)O)NC(=O)[C@H](CO)NC(=O)[C@H](CCSC)NC(=O)[C@@H]1CCCN1C(=O)[C@@H]1CCCN1C(=O)[C@@H]1CCCN1C(=O)[C@H](CCSC)NC(=O)[C@H](Cc1ccccc1)NC(C)=O)C(N)=O [FMPPPMSpSM] (Ac-FMPPPMS[pS]M-NH2)
- Thermal shift, Δ [1]: 0.0 °C
- Kd [2]: 515 µM
- hydrophobic pocket binding in crystal structure (in words) [3]: lack of hydrophobic pocket binding
